Measured values: ChEMBL document CHEMBL4266052, “Evaluation of Inhibitory Activities of UK-2A, an Antimycin-Type Antibiotic, and Its Synthetic Analogues against the Production of Anti-inflammatory Cytokine IL-4” (J Nat Prod, 2018)
Activity calls are given as the source filed them. No cut-off for these calls is given here.

Experiments:
[1] = tested on: RBL-2H3; assay: Cytotoxicity against rat RBL2H3 cells assessed as inhibition of cell proliferation up to 4000 nM after 24 hrs by CCK8 assay; type: cell-based; conditions: rbl-2h3, 24 h
Outline: (§1)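 RBL-2H3 cells seeded 10^5/well, 12 h at 37 °C, 5% CO2, then exposed to drug in DMEM for 24 h at 37 °C; medium replaced with serum-containing medium, CCK-8 (WST-8) added, absorbance at 450 nm after 1 h. Relative viability vs control, n = 4, Student's t-test p < 0.05.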

[2] = tested on: RBL-2H3; assay: Cytotoxicity against rat RBL2H3 cells assessed as inhibition of cell proliferation at >5 nM after 24 hrs by CCK8 assay; type: cell-based; conditions: rbl-2h3, 24 h
[3] = tested on: RBL-2H3; assay: Anti-inflammatory activity in DNP-IgE-stimulated rat RBL2H3 cells assessed as reduction of IL4 secretion at >20 nM pretreated for 10 mins followed by DNP-HSA stimulation measured after 1 hr by ELISA; type: functional, cell-based
Outline: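 RBL-2H3 cells, 2.5 × 10^4/well, cultured overnight, then sensitised 2 h with 50 ng/mL anti-DNP IgE in DMEM/10% FBS at 37 °C, 5% CO2. After washing, drug added in DMF (0.05% final). After 10 min, challenged with DNP-HSA (50 ng/mL final) for 1 h. Supernatant rat IL-4 measured by ELISA on Luminex multiplex system. Mean ± SEM, n = 3.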

[4] = tested on: RBL-2H3; assay: Anti-inflammatory activity in DNP-IgE-stimulated rat RBL2H3 cells assessed as reduction of IL4 secretion pretreated for 10 mins followed by DNP-HSA stimulation measured after 1 hr by ELISA
[5] = tested on: RBL-2H3; assay: Anti-inflammatory activity in DNP-IgE-stimulated rat RBL2H3 cells assessed as reduction of IL4 secretion at >2000 nM pretreated for 10 mins followed by DNP-HSA stimulation measured after 1 hr by ELISA; type: functional, cell-based
Outline: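 RBL-2H3 cells (2.5 × 10^4/well, cultured overnight in DMEM + 10% FBS, penicillin/streptomycin, 37 °C, 5% CO2) sensitized 2 h with 50 ng/mL anti-DNP IgE, washed, then drug in DMF (0.05% final) added 10 min before DNP-HSA (50 ng/mL final); IL-4 in supernatant after 1 h by rat IL-4 ELISA/Luminex. IC50 from dose–response curves.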

[6] = tested on: RBL-2H3; assay: Cytotoxicity against rat RBL2H3 cells assessed as inhibition of cell proliferation at >40 nM after 24 hrs by CCK8 assay; type: cell-based; conditions: rbl-2h3, 24 h; outline: as §1

Question: How did the Activity [1] turn out when CCCC[C@H]1C(=O)OC[C@H](NC(=O)c2nccc(OC)c2O)C(=O)O[C@@H](C)[C@@H]1OC(=O)C(C)C was run?
Answer: Non-Toxic

Question: How did the Activity [2] turn out when CCC[C@H]1C(=O)O[C@H](C)[C@H](NC(=O)c2cccc(NC=O)c2O)C(=O)O[C@@H](C)[C@@H]1OC(=O)CC(C)C was run?
Answer: Toxic

Question: And the Activity [3]?
Answer: Active

Question: What does the source list for COc1ccnc(C(=O)N[C@H]2COC(=O)[C@H](Cc3ccccc3)[C@@H](OC(=O)CC(C)C)[C@H](C)OC2=O)c1O?
Answer: IC50 [4]: 4390 nM; Activity [1]: Non-Toxic

Question: Which results are given for CC(C)C(=O)O[C@H]1[C@H](C)OC(=O)[C@@H](NC(=O)c2cccc(NC=O)c2O)COC(=O)[C@@H]1Cc1ccccc1?
Answer: IC50 [4]: 41.3 nM; Activity [1]: Non-Toxic

Question: Which results are given for CCCCC[C@H]1C(=O)O[C@H](C)[C@H](NC(=O)c2cccc(NC=O)c2O)C(=O)O[C@@H](C)[C@@H]1OC(=O)CC(C)C?
Answer: Activity [2]: Toxic; Activity [3]: Active

Question: COc1ccnc(C(=O)N[C@H]2COC(=O)[C@H](Cc3ccccc3)[C@@H](OC(=O)C(C)C)[C@H](C)OC2=O)c1O was tested. Which Activity [5] did it give?
Answer: Active

Question: And the IC50 [4]?
Answer: 1380 nM

Question: And the Activity [1]?
Answer: Non-Toxic

Question: CCCCCC[C@H]1C(=O)O[C@H](C)[C@H](NC(=O)c2cccc(NC=O)c2O)C(=O)O[C@@H](C)[C@@H]1OC(=O)CC(C)C [ANTIMYCIN A] was tested. Which Activity [2] did it give?
Answer: Toxic

Question: And the Activity [3]?
Answer: Active

Question: For CCCC[C@H]1C(=O)O[C@H](C)[C@H](NC(=O)c2cccc(NC=O)c2O)C(=O)O[C@@H](C)[C@@H]1OC(=O)CC(C)C [ANTIMYCIN A3], which Activity [2] is on record?
Answer: Toxic

Question: And the Activity [3]?
Answer: Active

Question: How did the Activity [6] turn out when CC(C)C(=O)O[C@H]1[C@H](C)OC(=O)[C@@H](NC(=O)c2cccc(NC=O)c2O)[C@@H](C)OC(=O)[C@@H]1Cc1ccccc1 [SPLENOCIN B] was run?
Answer: Toxic

Question: What about the Activity [3] of the same molecule?
Answer: Active
